Rows were chosen to be rich in hits. Some 4.1% of all compounds tested hit in one or more screens of this group.
KCNK9 inh – inhibitors of human KCNK9 two-pore domain potassium channel. Q9NPC2. HEK293 KCNK9, FluxOR thallium flux fluorescence; hits give low values. B-score at 10 µM. 310,000 tested, 1.2% active. AID 488922;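 active means ratio B-score over 3 SD below the library mean, with starting fluorescence within 5 SD of its mean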;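 further: negative B-score means less thallium flux so channel inhibition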
KCNQ1 act – potentiators or activators of human KCNQ1 potassium channel. CHO-K1 KCNQ1, thallium flux FluxOR fluorescence; hits give high values. P51787. 310,000 tested, 0.35% active. AID 2648. B-score at 10 µM;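 active means fluorescence ratio B-score, a plate-corrected score, at least three library SD, with initial intensity B-score within 5 SD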
Target sequence (P51787 whole entry, looked up): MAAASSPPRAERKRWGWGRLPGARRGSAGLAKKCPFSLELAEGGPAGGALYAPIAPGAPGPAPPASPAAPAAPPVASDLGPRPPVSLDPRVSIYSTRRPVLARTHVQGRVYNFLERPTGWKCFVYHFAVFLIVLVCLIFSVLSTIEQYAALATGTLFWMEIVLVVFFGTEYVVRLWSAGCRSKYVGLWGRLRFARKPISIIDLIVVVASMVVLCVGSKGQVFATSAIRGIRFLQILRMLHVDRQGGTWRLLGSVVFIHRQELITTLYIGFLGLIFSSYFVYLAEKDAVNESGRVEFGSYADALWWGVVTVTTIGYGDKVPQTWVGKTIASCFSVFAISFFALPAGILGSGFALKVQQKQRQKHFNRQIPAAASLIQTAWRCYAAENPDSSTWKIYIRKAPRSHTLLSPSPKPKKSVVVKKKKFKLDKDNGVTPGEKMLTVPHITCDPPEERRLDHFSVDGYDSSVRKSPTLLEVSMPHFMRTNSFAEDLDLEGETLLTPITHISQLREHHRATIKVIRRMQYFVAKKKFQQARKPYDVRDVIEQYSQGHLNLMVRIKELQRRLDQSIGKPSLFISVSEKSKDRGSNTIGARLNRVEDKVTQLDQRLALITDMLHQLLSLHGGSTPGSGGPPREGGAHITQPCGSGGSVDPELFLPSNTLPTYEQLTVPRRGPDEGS
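Assay system: CHO-K1 cells stably expressing KCNQ1; Medium: assay buffer with matched DMSO; Also added: K+/Tl+ depolarizing stimulus; Dosing: single dose; Timing: dye 90 min, compound 20 min, room temperature; Measured by: kinetic FluxOR thallium fluorescence, 10-s 1-Hz baseline, 110-s post-stimulus read; Read-out: peak-minus-minimum fluorescence over initial fluorescence, negative-control normalized, B-scored.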
Cl transport mod – modulates chloride dependent transport by human KCC2. B-score of Tl+ flux slope (higher = more flux/activation; lower = inhibition) at 10 µM. Q9H2X9. KCC2 cells, thallium flux FluoZin-2 fluorescence. 190,000 tested, 2.2% active;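 active means thallium flux slope and its plate-corrected score both differing from the plate sample mean at a set confidence after two filtering rounds, in either direction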;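 further: slope of fluorescence scaled to starting intensity during 10 to 20 s after thallium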
KCNQ1 inh – human KCNQ1 channel inhibition | P51787 | CHO-K1 KCNQ1, FluxOR thallium flux fluorescence; hits give high values | 310,000 tested, 1.3% active | B-score at 10 µM | AID 2642;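 active means compounds whose thallium flux B-score, printed positive for inhibition, exceeds three library SD while starting fluorescence stays within three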;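 further: channel opened by potassium depolarization with thallium stimulus after 20 min compound exposure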
hERG rescue – compounds protecting human hERG from proarrhythmic drug block; Q12809; CHO-hERG, FluxOR thallium flux, dofetilide IC70 present; activation (rescue from dofetilide block), less the hit threshold, % at 10 µM; 310,000 tested, 0.51% active;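 active means activation above the mean of controls blocked by dofetilide plus 5 SD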;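 further: thallium influx through hERG after potassium depolarization seen as dye fluorescence rise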
KCNK3 inh – human KCNK3 channel inhibition, primary screen; O14649; CHO-KCNK3 thallium flux, FluxOR fluorescence; hits give low values; B-score at 10 µM; 340,000 tested, 0.84% active; AID 602410;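 active means B-score under library mean minus 4 SD, starting fluorescence ratio at most library mean plus 5 SD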;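 further: more negative B-score means stronger inhibition of thallium flux through KCNK3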
Active calls of the source: *; i = inactive; x = no result given.

SMILES	KCNK9 inh	KCNQ1 act	Cl transport mod	KCNQ1 inh	hERG rescue	KCNK3 inh
CC1=NN(/C(=N\c2nnc(C)s2)Nc2ccc(C(C)(C)C)cc2)[C@H](c2ccc(C)cc2)S1	i	i	-0.36	8*	-5	i
Cc1ccc(S(=O)(=O)NCc2ccc(C(=O)NCCN(Cc3ccccc3)C(C)C)cc2)cc1	i	i	0.19	6*	-13	i
CN1/C(=C\C=C(/C#N)C(=O)Nc2ccc(Cl)cc2)C(C)(C)c2ccccc21	i	i	i	i	-18	i
Cc1cc(NC(=O)CSc2ncnc3c2cnn3-c2ccccc2)no1	i	i	-0.078	i	14*	i
COC(=O)c1ccccc1NC(=O)c1cn(-c2ccc(C)c(C)c2)c(=O)c2ccccc12	i	i	-1.2	8*	-5	i
O=C(CCl)NCCCN(C(=O)C(Cl)Cl)c1ccc([N+](=O)[O-])cc1	i	i	-0.32	i	-7	i
CC(C)NC(=O)N(C)C[C@H]1Oc2ccc(NC(=O)C3CCCCC3)cc2C(=O)N([C@H](C)CO)C[C@@H]1C	x	x	x	x	x	i
CCC[C@@H](O)c1cc2cc(OC)c(OC)cc2c(=O)o1	x	x	x	x	x	i
COC(=O)c1ccc(C(=O)OC)c(NC(=O)CCS(=O)(=O)Cc2ccccc2)c1	i	i	x	i	0	i
CCOC(=O)c1c(C)oc2cc(Br)c(OC)cc12	i	i	-0.25	i	9.4*	i
O=C(CSc1nc2ccccc2c(=O)n1-c1ccccc1)N1CCN(CCO)CC1	i	i	x	i	-11	i
O=C(N/N=C/c1ccccc1C(=O)O)c1ccccc1Br	i	i	0.41	i	4.9*	i
Cc1ccc(C2=CC(C)(c3ccc(C)cc3)Nc3nc(C(F)(F)F)nn32)cc1 (centres undefined)	-8*	i	-0.037	i	-4	i
Cc1[nH]n(-c2ccccc2)c(=O)c1N=Nc1nccs1	i	78*	25*	i	114*	i
COc1ccc(CC(=O)Nc2nc(-c3ccc(OC)c(OC)c3)cs2)cc1OC	i	i	x	i	-15	i
COCC(=O)N1CCC(n2nnc3cc(C(F)(F)F)ccc32)CC1	i	i	0.54	i	-12	i
CC1=CC(=O)N(c2cccc(C(F)(F)F)c2)C1c1ccc(Cl)cc1 (centres undefined)	-7.7*	i	-0.33	i	-12	i
CCc1ccc(-n2cc(-c3ccc([N+](=O)[O-])cc3)[nH]c2=S)cc1	i	i	3.7	i	-5	i
CCCCC(CC)C(=O)Nc1ccc(Nc2ccccc2)cc1 (centres undefined)	-6.7*	i	-1.9	i	0	i
Cc1sc2ncnc(N3CCC(C(=O)Nc4ccc(Cl)c(Cl)c4)CC3)c2c1C	x	x	x	x	x	-10*
CC1(C)[C@@H](O)CC[C@]2(C)C3C(O)C=C4[C@H]5C[C@@](C)(C(=O)O)CC[C@]5(C)CC[C@]4(C)[C@]3(C)CC[C@@H]12 (some centres undefined)	i	13*	-0.6	i	-9	x
COc1ccccc1C(=O)NNC(=O)C(=O)Nc1ccc(C)cc1	i	i	x	i	47*	i
CCCc1noc2c1/C(=N\O)CC(CC(C)SCC)C2 (centres undefined)	-7*	i	x	i	-4	i
CCN(CC)S(=O)(=O)c1cccc(NC(=O)COC(=O)c2cncc(Br)c2)c1	x	x	x	x	x	i
Cc1ccc(-c2csc(NC(=O)Cc3ccc(F)cc3)n2)o1	i	14*	1.4	i	-14	i
SMILES	KCNK9 inh	KCNQ1 act	Cl transport mod	KCNQ1 inh	hERG rescue	KCNK3 inh
COc1ccccc1NCC(=O)n1nc(C)cc1C	i	i	1.4	i	6.7*	i
CN1CCN(NC(=O)c2cn(-c3ccccc3)nc2-c2cccc(Br)c2)CC1	i	i	-0.14	i	-7	i
CC(C)(C)C(=O)CSc1ncnc2sc3c(c12)CCC3	i	i	0.81	i	-5	i
Cc1nn(CC(=O)NCCN2CCCCC2C)c(=O)c2cc(-c3ccccc3)nn12 (centres undefined)	i	i	x	i	-7	i
Cc1cc(Nc2ccccc2)n(-c2ccc(C(=O)O)cc2)n1	i	i	-0.45	i	2	i
O=C(Nc1cccc2c1C(=O)NC2=O)c1cccnc1Cl	i	i	-0.96	i	6.1*	i
COc1cc(C(=S)N2CCN(c3cccc(Cl)c3)CC2)ccc1O	i	i	-0.46	i	5.8*	i
O=C1/C(=C\c2ccc(O)c(O)c2)C(c2ccccc2)=NN1c1ccccc1	i	i	-0.62	6*	-29	i
C=CCN=C1S/C(=C/c2cccc([N+](=O)[O-])c2)C(=O)N1CC=C	i	i	0.59	i	-8	i
CN(CC(O)COc1ccc(OCC(O)CN(C)C2CCCCC2)cc1)C1CCCCC1 (centres undefined)	i	i	x	i	-1	i
Cc1c(N/N=C(\C#N)C(=O)c2ccc(Cl)cc2)c(=O)n(-c2ccccc2)n1C	i	i	0.29	i	-11	i
C=CCn1c(=S)[nH]c2sc3c(c2c1=O)CCC3	i	i	31*	i	16*	i
COc1ccc(C(=O)/C(=C\c2sccc2C)c2nc3ccccc3o2)cc1	i	i	-0.51	i	-6	x
CCC/C=C(\CCC)C(NC(=O)c1ccc(C(F)(F)F)cc1)c1ccccc1 (centres undefined)	i	i	x	6*	-12	x
O=C(NNC(=O)c1sccc1-n1cccc1)c1cccc(Cl)c1	i	i	12*	i	-4	i
Cc1cc(NC(=O)c2ccc(F)cc2F)n(-c2nc3ccccc3[nH]2)n1	i	i	0.88	i	0	i

Screening results as filed in PubChem BioAssay.
